A selection follows.
Apaf1 activ: activates human Apaf-1 apoptosome | O14727 | actives 0.31% (n = 330,000) | AID 489031 | activity change, negative = activation, % at 20 µM | Apaf-1 apoptosome caspase-3 activation, DEVD-Rh110 fluorescence; stronger effect = lower value;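 active means activity change at or below -40% at 20 µM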
Target sequence (O14727 whole entry, looked up): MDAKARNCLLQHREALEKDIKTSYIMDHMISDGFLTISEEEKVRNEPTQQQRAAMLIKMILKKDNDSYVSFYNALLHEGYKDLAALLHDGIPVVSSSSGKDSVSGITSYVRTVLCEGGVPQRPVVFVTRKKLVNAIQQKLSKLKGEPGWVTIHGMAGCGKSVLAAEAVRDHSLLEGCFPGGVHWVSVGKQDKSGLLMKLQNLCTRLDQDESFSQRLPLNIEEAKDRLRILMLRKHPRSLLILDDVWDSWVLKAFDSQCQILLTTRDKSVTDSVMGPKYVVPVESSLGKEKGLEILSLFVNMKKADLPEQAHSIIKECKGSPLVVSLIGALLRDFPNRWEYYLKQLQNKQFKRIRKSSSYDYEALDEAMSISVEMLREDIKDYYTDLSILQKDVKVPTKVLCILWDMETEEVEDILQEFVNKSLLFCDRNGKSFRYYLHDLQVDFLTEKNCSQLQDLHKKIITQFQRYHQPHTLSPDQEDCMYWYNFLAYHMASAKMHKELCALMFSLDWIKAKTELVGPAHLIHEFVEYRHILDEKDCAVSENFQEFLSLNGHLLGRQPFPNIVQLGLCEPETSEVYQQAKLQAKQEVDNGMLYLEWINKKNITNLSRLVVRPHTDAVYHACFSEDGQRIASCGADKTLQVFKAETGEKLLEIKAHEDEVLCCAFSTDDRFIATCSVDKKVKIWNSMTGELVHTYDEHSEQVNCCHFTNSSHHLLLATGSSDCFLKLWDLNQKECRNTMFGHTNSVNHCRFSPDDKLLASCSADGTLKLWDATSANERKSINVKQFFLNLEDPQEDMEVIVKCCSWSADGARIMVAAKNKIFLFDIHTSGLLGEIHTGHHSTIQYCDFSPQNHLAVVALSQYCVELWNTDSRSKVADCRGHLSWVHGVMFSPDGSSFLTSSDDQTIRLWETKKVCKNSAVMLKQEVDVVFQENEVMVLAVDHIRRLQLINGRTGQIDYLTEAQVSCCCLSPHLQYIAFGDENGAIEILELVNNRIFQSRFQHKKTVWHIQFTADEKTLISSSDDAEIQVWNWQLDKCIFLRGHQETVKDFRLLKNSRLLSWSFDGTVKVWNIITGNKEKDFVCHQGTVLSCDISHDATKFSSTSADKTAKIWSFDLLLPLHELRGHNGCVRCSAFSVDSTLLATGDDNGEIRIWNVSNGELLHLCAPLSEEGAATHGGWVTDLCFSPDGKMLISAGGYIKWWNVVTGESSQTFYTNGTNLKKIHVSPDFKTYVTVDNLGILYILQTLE
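Assay system – biochemical Apaf-1 apoptosome reconstitution · Medium – 20 mM HEPES buffer, pH 7.5, containing CHAPS and BSA · Incubation – 30 min preincubation, 50 min reaction, room temperature · Measured by – Caspase-3-released Rh110 fluorescence, 540 nm emission, 480 nm excitation · Read-out – Caspase-3 cleavage activity downstream of Apaf-1 activation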
Rh110 interf act: interferes with Rh110 fluorescence, flagging false Apaf-1 activators. fluorescence interference (activity change), % at 20 µM, hits read low. Rh110 fluorescence interference, quenched caspase reaction, Ex480/Em540. shares compounds with Apaf1 activ. 980 tested, under 10 active;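 active means mean activity change at or below -40% when tested at 20 µM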
Apaf-1 act conf2: confirmation of human Apaf-1 activators | reconstituted apoptosome caspase-3 activity, DEVD-Rh110 fluorescence; stronger effect = lower value | activity change, negative = activation, % at 20 µM | shares compounds with Apaf1 activ | AID 504617 | actives 5% (n = 980);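 active means mean activity change at or below -40%, meaning activation of 40% or more, at 20 µM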
A number is an active result; i = inactive; nt = no result given.

SMILES	Apaf1 activ	Rh110 interf act	Apaf-1 act conf2
CSc1ccccc1NC(=O)COc1ccc2c(c1)OCO2	i	nt	nt
O=c1[nH]c(Nc2ccccc2)cc2cc(Br)ccc12	i	nt	nt
COc1cc2c(C#N)c(N3CCCC3)nc(N)c2c(N)n1	i	nt	nt
COc1ccc(CNC[C@@H](CCCCN(C)Cc2ccc(OC)cc2)N2C[C@H](c3ccccc3)N(CCc3ccc(Cl)c(Cl)c3)C(=O)C2=O)cc1	i	nt	nt
CC(C)(C)N1C(=O)Cc2c1nc(N)c1c(N)nc(N3CCCCC3CO)c(C#N)c21 (stereo not drawn)	i	nt	nt
CCc1cccc(C)c1NC(=S)NCc1ccc2c(c1)cc(C)n2C	i	nt	nt
O=C(N/N=C/c1ccccc1O)C1(O)c2ccccc2-c2ccccc21	-59	i	i
COc1cc(OC)c(NC2=CC(=O)C(=O)c3ccccc32)cc1Cl	i	nt	nt
COc1cc(C#Cc2c(-c3cncn3C)n(C)c3ccc(-c4cnc(OC)nc4)cc23)cc(OC)c1	i	nt	nt
CC(C)(C)NC(=O)NC(=O)COC(=O)c1nc(-c2ccccc2)n(-c2cccc(C(F)(F)F)c2)n1	-47	i	i
Cc1cccc(NC(=O)CSCC(=O)N(C)Cc2ccc(Cl)c(Cl)c2)c1	i	nt	nt
COc1ccc(C(CNC(=O)c2cccc(S(=O)(=O)N(C)c3ccccc3)c2)N2CCCC2)cc1 (stereo not drawn)	i	nt	nt
COc1ccc2ccccc2c1C1CC(=O)N2CN(Cc3ccco3)CSC2=C1C#N (stereo not drawn)	i	nt	nt
O=C(OCC(=O)c1c[nH]c2ccccc12)c1cc(Br)ccc1O	-339	i	i
CC1CC(C)CN(CCCNC(=O)CN2C(=O)c3cccnc3Oc3ccc(Cl)cc32)C1 (stereo not drawn)	-148	i	i
CCOC(=O)c1cnn(-c2c(Cc3ccccc3)c(C)nc3c(-c4ccccc4)c(C)nn23)c1N	i	nt	nt
COc1cc(/C=C/c2cc[n+](C)cc2)ccc1OCC(=O)Nc1ccc(Cl)c(Cl)c1	i	nt	nt
Clc1ccc(SCCOCCN2CCOCC2)cc1	-53	nt	nt
CC(=O)N(C)C1=C(N2CCOCC2)C(=O)c2ccccc2C1=O	i	nt	nt
Nc1c(C(=O)NCC2CCCO2)c2nc3ccccc3nc2n1-c1ccccc1 (stereo not drawn)	i	nt	nt
O=C(N/N=C/c1ccccn1)c1cccc(S(=O)(=O)N2CCCC2)c1	-587	i	i
COC(=O)C1=C(C)N(Cc2ccccc2)C(=NCCc2c[nH]c3ccccc23)N[C@H]1c1cccc(C(F)(F)F)c1	i	nt	nt
CC(=O)Nc1ccc(S(=O)(=O)NC2=C(N3CCN(c4ccc(F)cc4)CC3)C(=O)c3ccccc3C2=O)cc1	i	nt	nt
Nc1ccc2c(c1)C(=O)C(=O)c1ccccc1-2	i	nt	nt
Cc1ccc2c(c1)C(=O)C(=O)N2Cc1ccc(Cl)cc1	i	nt	nt
SMILES	Apaf1 activ	Rh110 interf act	Apaf-1 act conf2
Cc1ccccc1Oc1ncnc2oc(-c3ccccc3)cc12	-75	i	i
COc1ccc(NC(=O)c2cc(-c3ccncc3)nc3ccc(Br)cc23)cc1OC	i	nt	nt
C[C@H](O)CC(=O)O	i	nt	nt
Cc1cc(C)nc(N/N=C/c2ccc(N3CCOCC3)cc2)n1	-68	i	i
CN1CCc2nc(SCC(=O)Nc3cccc(F)c3)c(C#N)c(-c3cccs3)c2C1	i	nt	nt
O=C1C2C3C=CC(CC3)C2C(=O)N1c1cccc(C(F)(F)F)c1 (stereo not drawn)	-120	i	i
CCCN(CC(=O)Nc1ccccc1C)C(=O)C1CCCN(C(=O)c2ccc(Cl)cc2)C1 (stereo not drawn)	i	nt	nt
COc1cc(/C=C2\C(=O)N(CCC#N)N=C2C)c(Br)cc1OC(C)C	i	nt	nt
CCc1ccc2cccc3c2c1N=CN3C	i	nt	nt
COc1cc(/C=N/N=C2/C(=O)Nc3ccccc32)ccc1O	-445	i	i
CCN(CC)C(=O)N1CCN(S(=O)(=O)c2ccccc2)CC1	-81	i	i
N#C/C(=C/c1ccc(OCc2ccc(C(=O)O)cc2)c(Br)c1)c1cccc(F)c1	-335.2	nt	nt
COC1=C(N)C(=O)c2nc(-c3nc(C(=O)O)c(C)c(-c4ccc(OC)c(OC)c4O)c3N)ccc2C1=O	i	nt	nt
Cc1cccc(CN2C(=O)c3ccccc3Sc3ccc(C(=O)O)cc32)c1	-53	i	i
O=C(c1ccc(S(=O)(=O)N2CCCC2)cc1)N(c1ccc(F)cc1)C1C=CS(=O)(=O)C1 (stereo not drawn)	-314	i	i
CC(NCc1ccc(OCc2ccc(Cl)cc2)cc1)C(O)c1ccccc1 (stereo not drawn)	i	nt	nt
CC(=O)Nc1cccc(C(=O)NC(C)c2ccc(-n3ccnc3)cc2)c1 (stereo not drawn)	i	nt	nt
COc1ccc(NC(=S)Nc2ccc3nsnc3c2)cc1	i	nt	nt
CN1CCc2cccc3c2C1Cc1ccc(O)c(O)c1-3 (stereo not drawn)	i	nt	nt
Oc1ccc(/C=N/Nc2cc(N3CCCC3)nc(N3CCCC3)n2)cc1	i	nt	nt
CCOC(=O)c1ccc(-n2[nH]c(-c3ccccc3)cc2=O)cc1	i	nt	nt
COc1ccc(/C=N/NC(=O)c2cc(=O)[nH]c3ccccc23)cc1OC	-544	i	i
O=S(=O)(Nc1cccc(-c2nc3cccnc3s2)c1)c1ccc2c(c1)OCCO2	-104	i	i
COc1ccc(C(=O)Nc2ccccc2C(=O)N(Cc2ccco2)C(C(N)=O)C(C)C)cc1 (stereo not drawn)	-351	i	i
O=[N+]([O-])c1ccc(C=Nc2cccc3ccccc23)s1	i	nt	nt
SMILES	Apaf1 activ	Rh110 interf act	Apaf-1 act conf2
CC(NC(=O)CC1CCCCC1)c1ccccc1 (stereo not drawn)	-109.4	nt	nt
COCCN(C(=O)CSc1nc(N)cc(=O)[nH]1)c1c(N)n(Cc2ccccc2)c(=O)[nH]c1=O	i	nt	nt
Cc1ccccc1OCCNc1cc(N2CC(C)NC(C)C2)ccc1[N+](=O)[O-] (stereo not drawn)	i	nt	nt
C#CCOCCOCCOCCNc1nc(N2CCN(C(=O)[C@H](CCCCN)n3cc([C@@H](N)CO)nn3)CC2)nc(N2CCN(C(=O)[C@H](Cc3cc4ccccc4[nH]3)n3cc([C@@H](N)Cc4ccc(O)cc4)nn3)CC2)n1	i	nt	nt
CC/C(=C(\c1ccc(O)cc1)c1ccc(OCCN(C)C)cc1)c1ccccc1	i	nt	nt
CCOC(=O)N1CCN(c2cc(NCCC(=O)O)c3c4c(onc24)-c2ccccc2C3=O)CC1	i	nt	nt
O=C(Cc1ccccc1Cl)NC1(O)C(=O)c2ccccc2C1=O	i	nt	nt
COc1ccc(/C=N/NC(=O)c2nn(-c3ccc(Cl)cc3)c(=O)c3c(N)scc23)cc1	i	nt	nt
Cc1ccc(NC(=O)CNCc2ccccc2)cc1Br	-48	i	i
O=C1NCN(c2ccccc2)C12CCN(CCCC(c1ccc(F)cc1)c1ccc(F)cc1)CC2	i	nt	nt
N#Cc1c(N2CCCC2)nc(N)c2c(N)nc(N3CCCC3)cc12	i	nt	nt
O=C1C(Cl)=C(NCCN2CCOCC2)C(=O)c2ccccc21	i	nt	nt
CS(=O)(=O)NN1C(=O)c2ccccc2NC1c1ccccc1O (stereo not drawn)	-64	i	i
